Measurements as given in ChEMBL document CHEMBL3588789, “Synthesis and Pharmacokinetic Evaluation of Siderophore Biosynthesis Inhibitors for Mycobacterium tuberculosis” (J Med Chem, 2015).

What was measured:
[1] = AUC (0 to infinity) in Sprague-Dawley rat at 2.5 mg/kg, iv by LC-MS/MS method; type: ADME, organism-based; set-up: dose 2.5 mg/kg, route intravenous, time infinity; conditions: in vivo
In short: (§1)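 Female Sprague-Dawley rats (250–274 g) with dual jugular/femoral vein catheters, 3 per compound, given a single 2.5 mg/kg bolus into the jugular catheter over 5 s, 3 days after oral dosing. Vehicle was 0.05% sodium carboxymethylcellulose or 25% hydroxypropyl-β-cyclodextrin in water. Femoral blood sampled at 0–480 min into K2EDTA. Plasma analysed by LC–MS/MS with an internal standard. Non-compartmental analysis.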

[2] = Inhibition of Mycobacterium tuberculosis MbtA expressed in Escherichia coli using [32P]PPi, ATP and salicylic acid incubated for 20 mins by liquid scintillation counting method; conditions: read-out: Ki(app)
Caco-2 [3] = experiment: (§2) Apparent permeability from apical to basolateral side in human Caco2 cells after 30 to 120 mins by HPLC method; type: ADME, cell-based
In short: (§3)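 Caco-2 cells (passage 50–70) grown 21 days on Transwell inserts, used only where TEER >300. Apical buffer pH 6.0, basolateral pH 7.4, 60 min preincubation. Compound dosed from a 20 mM DMSO stock with lucifer yellow on the donor side. Samples analysed by HPLC. Papp = (dQ/dt)/(A·C0) from cumulative sampling. Efflux ratio from B–A and A–B values.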

[4] = (§4) Cmax in Sprague-Dawley rat at 25 mg/kg, po by LC-MS/MS method; type: ADME, organism-based; set-up: dose 25 mg/kg, route oral; conditions: Sprague-Dawley, in vivo
In short: (§5)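 Female Sprague-Dawley rats (250–274 g), catheterised, 3 per compound, dosed by oral gavage at 25 mg/kg from a 10 mg/mL solution. Femoral-vein blood taken at 0, 15, 30, 45, 60, 120, 240 and 480 min into K2EDTA. Plasma protein-precipitated with an internal standard and quantified by LC–MS/MS against standards in rat plasma. Parameters by non-compartmental analysis.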

[5] = system: Mycobacterium tuberculosis; experiment: Antimicrobial activity against Mycobacterium tuberculosis H37Rv grown in GAS medium without ferric ammonium citrate at pH 6.6 incubated for 10 to 14 days by broth microdilution method; type: functional
[6] = (§6) AUC (0 to infinity) in Sprague-Dawley rat at 25 mg/kg, po by LC-MS/MS method; type: ADME, organism-based; set-up: dose 25 mg/kg, time infinity, route oral; conditions: Sprague-Dawley, in vivo
HepG2 = experiment: Cytotoxicity against human HepG2 cells assessed as reduction in cell viability incubated for 48 hrs by MTT assay; type: cell-based; conditions: hepg2, 48 h
In short: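 HepG2 cells (2.5–5.0 × 10^4 per well) in EMEM with 10% FBS, in triplicate. Final compound concentrations 1–200 μM diluted from 20 mM DMSO stocks. Controls were 1% DMSO and 1% Triton X-100. Incubated 48 h at 37 °C under 5% CO2.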

[7] = Ratio of MIC for antimicrobial activity against Mycobacterium tuberculosis H37Rv to KI)app) for inhibition of Mycobacterium tuberculosis MbtA expressed in Escherichia coli
[8] = Terminal half life in Sprague-Dawley rat at 2.5 mg/kg, iv by LC-MS/MS method; type: ADME, organism-based; conditions: in vivo, read-out: beta t1/2
[9] = Clearance in Sprague-Dawley rat at 2.5 mg/kg, iv by LC-MS/MS method; type: ADME, organism-based; conditions: in vivo; in short: as §1
Caco-2 [10] = experiment: (§7) Efflux ratio in human Caco2 cells after 30 to 120 mins by HPLC method; type: ADME, cell-based; in short: as §3
Rattus norvegicus [11] = experiment: Oral bioavailability in Sprague-Dawley rat at 25 mg/kg by LC-MS/MS method; type: ADME, organism-based; conditions: in vivo
In short: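 Crossover in the same 3 female Sprague-Dawley rats: 25 mg/kg by oral gavage, then after a 3-day washout 2.5 mg/kg iv bolus. Serial femoral plasma quantified by LC–MS/MS. AUCs by non-compartmental analysis. Absolute bioavailability calculated individually for each rat from its oral and iv data.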

Caco-2 [12] = experiment: (§8) Apparent permeability from basolateral to apical side in human Caco2 cells after 30 to 120 mins by HPLC method; type: ADME, cell-based; in short: as §3
[13] = as §2; type: ADME, cell-based; conditions: caco-2; in short: as §3
Rattus norvegicus [14] = experiment: as §4; type: ADME, organism-based; set-up: dose 25 mg/kg, route oral; conditions: in vivo, BLD = below limit of detection; in short: as §5
Rattus norvegicus [15] = experiment: as §6; type: ADME, organism-based; set-up: dose 25 mg/kg, time infinity, route oral; conditions: in vivo, BLD = below limit of detection
[16] = as §7; type: ADME, cell-based; conditions: caco-2; in short: as §3
[17] = as §8; type: ADME, cell-based; conditions: caco-2; in short: as §3
Plasma [18] = experiment: Drug metabolism in Sprague-Dawley rat plasma assessed as 5'-O-[N-(Salicyl)sulfamoyl]adenosine formation at 10 uM; type: ADME, cell-free
Plasma [19] = experiment: Drug metabolism in Sprague-Dawley rat plasma assessed as 2',3'-O-Di-acetyl-5'-O-[N-(2-hydroxybenzoyl)sulfamoyl]-adenosine formation at 10 uM; type: ADME, cell-free
[20] = Stability in pH 12 buffer solutions assessed as compound degradation after 24 hrs at 37 degC; type: physicochemical; conditions: read-out: Drug degradation
In short: (§9)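 Compound held at pH 1 or pH 12 for 24 h at 37 °C, with degradation measured.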

Liver microsome [21] = experiment: Half life in rat liver microsomes at 1 uM in presence of NADPH by LC-MS/MS method; type: ADME
In short: (§10)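 Liver microsomes (rat, mouse or pooled human, 0.5 mg/mL) in 100 mM potassium phosphate pH 7.4 with 10 mM MgCl2 and 1.0 μM compound. Preincubated, then NADPH added (water for control). Incubated 60 min at 37 °C. Acetonitrile quench, centrifugation, supernatant analysed by LC–MS/MS.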

[22] = Cmax in BALB/c mouse; type: ADME, organism-based; conditions: in vivo
Liver microsome [23] = experiment: Half life in human liver microsomes at 1 uM in presence of NADPH by LC-MS/MS method; type: ADME; in short: as §10
[24] = Stability in pH 1 buffer solutions assessed as compound degradation after 24 hrs at 37 degC; type: physicochemical; conditions: read-out: Drug degradation; in short: as §9
[25] = Solubility in water; type: physicochemical; conditions: buffer
[26] = AUC in BALB/c mouse; type: ADME, organism-based; conditions: in vivo
Liver = experiment: Half life in mouse liver microsomes at 1 uM in presence of NADPH by LC-MS/MS method; type: ADME; in short: as §10
[27] = Ratio of Cmax in Sprague-Dawley rat at 25 mg/kg, po to MIC for antimicrobial activity against Mycobacterium tuberculosis H37Rv; type: ADME, organism-based; conditions: in vivo
In short: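 Female Sprague-Dawley rats (250–274 g, catheterised; 3 per compound) got a 25 mg/kg gavage dose from a 10 mg/mL solution. Plasma drawn 0–480 min was read by LC–MS/MS, and Cmax was taken by non-compartmental analysis. […] Cmax was divided by MIC.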

| Compound | AUC(0-inf) [1] [ng·h/mL] | Ki [2] [nM] | Papp (Caco-2 [3]) [×10⁻⁶ cm/s] | Cmax [4] [ng/mL] | MIC [5] [µM] | AUC(0-inf) [6] [ng·h/mL] | CC50 (HepG2) [nM] | Ratio [7] | half-life [8] [min] | clearance [9] [mL/min/kg] | F (Rattus norvegicus [11]) [%] | Papp (Caco-2 [12]) [×10⁻⁶ cm/s] | also measured |
| --- | --- | --- | --- | --- | --- | --- | --- | --- | --- | --- | --- | --- | --- |
| CCN(CC)CC.Nc1ncnc2c1ncn2[C@@H]1O[C@H](CNS(=O)(=O)NC(=O)c2ccccc2O)[C@@H](O)[C@H]1F | 17400 | 1.7 | 4.2 | 460 | 0.19 | 3130 | > 200000 | 112 | 32.5 | 2.5 | 1.8 | 1.34 | Ratio (Caco-2 [10]): 0.32 |
| CC(=O)O[C@@H]1[C@H](OC(C)=O)[C@@H](COS(=O)(=O)NC(=O)c2ccccc2O)O[C@H]1n1cnc2c(N)ncnc21.CCN(CC)CC | – | – | – | – | – | – | – | – | – | – | – | – | Papp A→B [13]: 0.62 ×10⁻⁶ cm/s; Cmax (Rattus norvegicus [14]): BLD; AUC (Rattus norvegicus [15]): BLD; efflux ratio [16]: 1.55; Papp B→A [17]: 0.97 ×10⁻⁶ cm/s |
| CC(=O)Oc1ccccc1C(=O)NS(=O)(=O)OC[C@H]1O[C@@H](n2cnc3c(N)ncnc32)[C@H](OC(C)=O)[C@@H]1OC(C)=O.CCN(CC)CC | – | – | – | 30 | – | 48.3 | – | – | – | – | – | – | Drug metabolism (Plasma [18]): metabolite_detected; Drug metabolism (Plasma [19]): metabolite_detected |
| CCN(CC)CC.Nc1ccc(C(=O)NS(=O)(=O)NC[C@H]2O[C@@H](n3cnc4c(N)ncnc43)[C@H](O)[C@@H]2O)c(O)c1 | 1050 | 8.9 | – | 90 | 3.12 | 280 | > 200000 | 351 | 10.6 | 46.3 | 3.7 | – | – |
| CCN(CC)CC.O=C(NS(=O)(=O)NC[C@H]1O[C@@H](n2cnc3c(NC4CC4)ncnc32)[C@H](O)[C@@H]1O)c1ccccc1O | 3480 | 1.5 | – | 140 | 0.098 | 302 | – | 65 | 15.1 | 9.6 | 1 | – | – |
| CCN(CC)CC.O=C(NS(=O)(=O)NC[C@H]1O[C@@H](n2cnc3c(NC4CC4)nc(-c4ccccc4)nc32)[C@H](O)[C@@H]1O)c1ccccc1O | 3070 | 0.76 | 0.52 | 100 | 6.25 | 66.7 | – | 8224 | 15.5 | 13.6 | 0.3 | 1.8 | Ratio (Caco-2 [10]): 3.45 |
| CCN(CC)CC.Nc1nc(-c2ccccc2)nc2c1ncn2[C@@H]1O[C@H](CNS(=O)(=O)NC(=O)c2ccccc2O)[C@@H](O)[C@H]1F | 33000 | 1.6 | – | 500 | 1.56 | 2330 | > 200000 | 975 | 121 | 1.3 | 0.8 | – | – |
| CCN(CC)CC.Nc1ncnc2c1ncn2[C@@H]1O[C@H](CNS(=O)(=O)NC(=O)c2ccccc2O)C[C@H]1F | 16000 | 3 | – | 560 | 0.78 | 3300 | – | 260 | 62 | 2.6 | 2 | – | – |
| CCN(CC)CC.Nc1ncnc2c1ncn2[C@@H]1O[C@H](COS(=O)(=O)NC(=O)c2ccccc2O)[C@@H](O)[C@H]1O | 8650 | – | 1.23 | 400 | 0.39 | 1100 | > 200000 | – | 11 | 4.9 | 1.3 | 0.96 | degraded at 24 h [20]: < 5%; t1/2 (Liver microsome [21]): > 30 min; Cmax [22]: 1200 ng/mL; t1/2 (Liver microsome [23]): > 30 min; degraded at 24 h [24]: < 5%; solubility [25]: > 50 mg/mL; AUC [26]: 977 ng·h/mL; Ratio (Caco-2 [10]): 0.78; t1/2 (Liver): > 30 min |
| CCN(CC)CC.Nc1ncnc2c1ncn2[C@@H]1O[C@H](CNS(=O)(=O)NC(=O)c2ccccc2O)[C@@H](O)[C@H]1O | 5070 | 3.7 | 1.23 | 700 | 0.19 | – | > 200000 | 51 | 10.6 | 8.4 | 3.5 | 0.86 | Ratio [27]: 7 |
| NNC(=O)c1ccncc1 [ISONIAZID] | – | – | – | 13500 | – | – | – | – | – | – | 65 | – | – |
